Bioassay records from PubChem BioAssay.
SR-BI uptake up – enhances SR-BI lipid uptake from DiI-HDL; hit rate 0.096% among 320,000; AID 504775; CHO ldlA[mSR-BI] cells, DiI-HDL uptake fluorescence, 3 h; 100 = double the neutral-control signal; activation, % at 12.5 µM;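 active = mean replicate activation of at least 60% and every replicate at or above 60%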;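 note: 0% = median plate neutral-control signal and 100% = twice that signal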
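Test system: SR-BI-overexpressing, LDLR-lacking CHO cells. Measured by: DiI fluorescence, bottom read. Medium: Ham's F12 with 0.5% BSA, HEPES 25 mM, pH 7.4. Timing: 3 h uptake period with compound, 37 °C.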
SR-BI DiI inh – blocks mouse SR-BI lipid uptake from DiI-HDL; Q61009; ldlA[mSR-BI] CHO cells, DiI-HDL uptake fluorescence, 3 h; inhibition, % at 12.5 µM; hit rate 0.96% among 320,000; AID 488896;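 active = mean replicate inhibition of at least 70% and a set share of replicates each scoring 70 or more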;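 note: 0% = median of neutral control wells and 100% = median of positive control wells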
Target sequence (Q61009 whole entry, looked up): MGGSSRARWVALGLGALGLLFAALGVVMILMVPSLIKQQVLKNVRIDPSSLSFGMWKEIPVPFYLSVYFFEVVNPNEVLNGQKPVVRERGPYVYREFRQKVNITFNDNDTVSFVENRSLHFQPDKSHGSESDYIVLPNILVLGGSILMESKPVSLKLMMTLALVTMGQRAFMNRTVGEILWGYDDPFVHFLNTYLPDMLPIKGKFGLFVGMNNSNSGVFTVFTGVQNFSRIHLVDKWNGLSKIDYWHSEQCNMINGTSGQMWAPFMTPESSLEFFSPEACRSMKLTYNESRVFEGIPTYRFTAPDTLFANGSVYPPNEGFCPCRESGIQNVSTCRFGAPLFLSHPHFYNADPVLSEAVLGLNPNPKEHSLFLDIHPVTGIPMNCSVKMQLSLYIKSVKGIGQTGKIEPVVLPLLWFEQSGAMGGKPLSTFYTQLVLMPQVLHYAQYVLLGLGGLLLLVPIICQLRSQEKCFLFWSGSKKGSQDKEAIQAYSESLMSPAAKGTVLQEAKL
ARNT-TACC3 inh – disruptors of human ARNT/TACC3 interaction. AlphaScreen His-ARNT PAS-B/GST-TACC3 binding, luminescence; TACC3 fragment carries E629A point mutation. hit rate 0.66% among 390,000. Q9Y6A5. inhibition, % at 9.99 µM;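 active = mean inhibition of replicates at least 50% and at least half of replicates each reaching 50%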;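 note: 0% = complete ARNT plus TACC3 wells and 100% = ARNT alone without TACC3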
CAL PDZ FP-1 – CAL PDZ (human) peptide binding inhibition | Q9HD26 | purified CAL PDZ, TMR-peptide fluorescence polarization, 1 h | inhibition, % at 24.9 µM | hit rate 0.92% among 300,000;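 active = mean inhibition of at least 30% with at least half of replicates also reaching 30%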;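 note: 0% = DMSO neutral control and 100% = excess unlabeled competitor peptide PRC23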
miR122 inh – blocks miR-122 activity in Huh7 sensor cells | Huh7 miR-122 Renilla luciferase sensor, 48 h; neutral wells = 0, positive control = 100 | activation (reporter increase), % at 12.5 µM | hit rate 0.3% among 340,000;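 active = mean replicate activation score at least 90 and every replicate individually at or above 90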;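 note: higher luciferase means less miR-122 activity so hits act as miR-122 inhibitors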
CAL PDZ FP-2 – human CAL PDZ-peptide interaction inhibition; purified CAL PDZ, TMR-peptide fluorescence polarization, 1 h; inhibition, % at 20 µM; hit rate 0.02% among 330,000; Q9HD26;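 active = highest replicate inhibition of at least 40%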;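 note: plate controls were DMSO neutral control wells for no effect and unlabeled competitor peptide control wells for full effect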
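Material – purified CerCALP PDZ construct · Detection – FP readout, S and P plane fluorescence · Measure – percent inhibition from loss of millipolarization · Controls – unlabelled peptide for full inhibition, DMSO wells as neutral · Probe or stimulus – TMR-labelled reporter peptide T*-PRC34 bound in PDZ groove · Times – 1 h at RT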
Numbers without * were called inactive; · = no result given; [ ] = another dose, or the depositor's remark. An excerpt weighted towards active compounds, which were near 2.1% of everything screened.

SMILES | SR-BI uptake up | SR-BI DiI inh | ARNT-TACC3 inh | CAL PDZ FP-1 | miR122 inh | CAL PDZ FP-2
COc1ccc(C2C(C#N)=C(N)N(N(C)C)C3=C2C(=O)CC(C)(C)C3)cc1OC (stereo not drawn) | 19 | -19 | · | -4 | · | 0
COc1cc(C(=O)Oc2ccc(/C=N/NC(=O)c3ccncc3)cc2)cc(OC)c1OC | -73 | 73* | -8 | -7 | -6 | -3
COC(=O)c1c(NC(=O)c2ccccc2)sc2c1CC(C)(C)OC2 | -73 | 73* | -4 | 3 | -4 | 1
C=CCn1c(O)c(N=NC(=O)CNC(=O)/C=C/c2ccc(OC)cc2)c2ccccc21 | -15 | 15 | 4 | 59* | 4 | 0
Cn1nccc1C(=O)N/N=C/c1c(O)ccc2ccccc12 | -105 | 105* | 24 | -2 | 6 | -4
COCc1cn(CC[C@@H]2CC[C@H](NC(=O)c3ccncc3)[C@@H](CO)O2)nn1 | · | · | -12 | · | · | ·
Cc1ccc(N/N=C(\C#N)C(N)=S)c(C)c1 | -77 | 77* | 34 | -2 | · | 0
CCOc1ccc2ccccc2c1/C=N\NC(=O)OC | -26 | 26 | · | -4 | -6 | -1
C[C@@H]1CCCCO[C@@H](CN(C)Cc2ccccc2)[C@@H](C)CN([C@@H](C)CO)C(=O)c2cc(NC(=O)Nc3ccccc3)ccc2O1 | · | · | 9 | · | 5[16.7 µM] | ·
COc1cc(C)c(NC(=O)c2cccc(S(=O)(=O)N3CCCC3)c2)cc1OC | -86 | 86* | · | · | -5 | 0
CCN(c1ccccc1)S(=O)(=O)c1ccc(C(=O)NC2CCCCC2)cc1 | · | · | · | · | -2 | ·
COc1cccc(NC(=O)C[C@@H]2CC[C@@H]3[C@H](COc4ccc(NC(C)=O)cc4C(=O)N3C)O2)c1 | · | · | 1 | · | 4[16.7 µM] | ·
CC(=O)Cn1c(=O)oc2ccccc21 | 113* | -114 | -2 | · | -2 | 0
COCC#Cc1cnc2c(c1)C(=O)N([C@@H](C)CO)C[C@@H](C)[C@@H](CN(C)S(=O)(=O)c1ccccc1)O2 | · | · | 7 | · | -5[16.7 µM] | ·
Cc1ccsc1/C=N/Nc1nc(=O)[nH]nc1C | -5 | 5 | 64* | · | 4 | 0
Nc1cc(C(=O)O)c(N)c2c1C(=O)c1ccccc1C2=O | · | · | 55* | 0 | · | 3
CC1CCN(C(=O)CN(c2ccc3c(c2)OCCO3)S(=O)(=O)c2ccccc2)CC1 | · | · | -3 | -8 | 104* | 0
COc1ccc(C(=O)Nc2ccc(Nc3ccccc3)cc2)cc1Br | -98 | 98* | -9 | -1 | · | 0
CC(=NNC(=O)c1ccncc1)c1ccc2ccccc2c1O | -127 | 127* | 2 | -3 | 1 | 1
Fc1ccc(C2NC(=S)NC3=C2N2CCC3CC2)cc1 (stereo not drawn) | -17 | 17 | 0 | -2 | · | -1
Cc1occc1C(=O)N/N=C/c1c[nH]c2ccccc12 | 17 | -17 | -9 | 0 | 9 | -2
Cc1cccc(C)c1-n1c(C)cc(/C=N\Nc2ccc([N+](=O)[O-])cn2)c1C | -80 | 80* | 11 | -4 | -5 | 1
COc1ccc(Nc2nc(-c3cccc([N+](=O)[O-])c3)nc3ccccc23)c(OC)c1 | -91 | 91* | -1 | -3 | · | 0
CCOc1ccccc1N(CC(=O)Nc1c(C)n(C)n(-c2ccccc2)c1=O)S(=O)(=O)c1ccccc1 | 71* | -71 | · | -4 | · | -2
O=C(COc1ccc2c(c1)C(=O)CC1(CCCCC1)O2)NCc1ccccn1 | 9 | -9 | -24 | -6 | -3 | ·
SMILES | SR-BI uptake up | SR-BI DiI inh | ARNT-TACC3 inh | CAL PDZ FP-1 | miR122 inh | CAL PDZ FP-2
O=C(C=C1CCN(c2ncc(C(F)(F)F)cc2Cl)CC1)NNC(=O)Nc1ccc(Cl)cc1 | · | · | -7 | 74* | -4 | 5
COc1ccc(S(=O)(=O)N2CCOCC2)cc1C(=O)NCC(c1ccccc1)c1ccccc1 | -14 | 14 | -2 | 42* | 15 | -1
CCn1ccnc1CNCc1cn(-c2cc(C)ccc2C)nc1-c1ccccc1 | -6 | 6 | · | 1 | · | -4
Cc1[nH]c(C(=O)N/N=C/c2ccc(N(C)C)cc2)c(C)c1C(=O)N/N=C/c1ccc(N(C)C)cc1 | -87 | 87* | 0 | -3 | · | 5
COC(=O)C[C@@H]1CC[C@@H]2[C@H](COC[C@H](O)CN2CCC(F)(F)F)O1 | · | · | -8 | · | 0[16.7 µM] | ·
O=C(COC(=O)c1ccc(Br)o1)NCc1ccc(Cl)cc1 | 9 | -9 | -5 | 31* | 0 | 0
COc1ccccc1C(=O)Nc1ccc2c(c1)OC[C@H](C)N(CC1CC1)C[C@H](C)[C@H](OC)CN(C)C2=O | · | · | · | · | -4[16.7 µM] | ·
CC(NC(=O)C(=O)N/N=C\c1ccc([N+](=O)[O-])cc1)c1ccccc1 (stereo not drawn) | -1 | 1 | -6 | 40* | · | 0
CC(C)CC(=O)NC(=S)NNC(=O)c1ccc(NC(=O)C2CCCCC2)cc1 | 1 | -1 | 68* | -2 | · | -2
CCNC(=O)C[C@H]1CC[C@H](NS(=O)(=O)c2ccc(F)cc2)[C@@H](CO)O1 | · | · | 5 | · | · | ·
COc1cc(C(=O)NCC(=O)N/N=C/c2ccco2)cc(OC)c1OC | -15 | 15 | -2 | -4 | 10 | -2
Cc1cc(C)c2nc(NNC(=O)c3ccc(S(=O)(=O)N4CCCC(C)C4)cc3)sc2c1 (stereo not drawn) | -115 | 115* | 19 | -1 | -17 | 0
COC(=O)c1ccc(NC(=S)NCCCn2ccnc2)cc1 | 9 | -9 | 15 | -1 | 22 | 0
C[C@@H](NC(=O)[C@@H]1[C@@H](CO)[C@@H]2Cn3c(cccc3=O)[C@H]1N2Cc1cccnc1)c1ccccc1 | · | · | -7 | · | 4[16.7 µM] | ·
Cc1ccccc1Nc1c([N+](=O)[O-])ccc2c1=NC1(CCCCC1)N=2 | -83 | 83* | 0 | · | 3 | 0
CCc1ccc(S(=O)(=O)/N=C2\C=C(Nc3cccc(C(=O)O)c3)C(=O)c3ccccc32)cc1 | 12 | -12 | 69* | 2 | 1 | 0
Cc1nnc(SCC(=O)NNC(=O)CC#N)[nH]c1=O | 13 | -13 | 48* | -5 | · | -1
CC(C)NC(=O)N(C)C[C@@H]1OCCCC[C@H](C)Oc2ccc(NC(=O)Nc3ccc(C(F)(F)F)cc3)cc2C(=O)N([C@H](C)CO)C[C@@H]1C | · | · | -11 | · | -6[16.7 µM] | ·
CNC[C@@H]1OCCCC[C@H](C)Oc2ccc(NC(=O)Nc3c(C)noc3C)cc2C(=O)N([C@H](C)CO)C[C@@H]1C | · | · | · | · | -2[16.7 µM] | ·
CO[C@@H]1CN(C)C(=O)c2cc(NC(=O)C3CC3)ccc2OC[C@H](C)N(Cc2nccs2)C[C@H]1C | · | · | 27 | · | · | ·
Nc1csnc1C(=O)O | 19 | -19 | 46* | -3 | 0 | -3
COc1ccccc1N=Cc1c(C)[nH]n(-c2ccc(C)cc2C)c1=O | -38 | 38 | 12 | 1 | 5 | 1
